Laboratory results published in ChEMBL document CHEMBL4665884, “Structural Insights into the Recognition of Mono- and Diacetylated Histones by the ATAD2B Bromodomain” (J Med Chem, 2020).

What was measured:
[1] = biological target: T1, ATPase family AAA domain-containing protein 2B (Homo sapiens, UniProt Q9ULI0); test: Binding affinity to N-terminal GST tagged human ATAD2B (953-1085 residues) expressed in Escherichia coli by ITC analysis
T1 sequence (Q9ULI0 whole entry): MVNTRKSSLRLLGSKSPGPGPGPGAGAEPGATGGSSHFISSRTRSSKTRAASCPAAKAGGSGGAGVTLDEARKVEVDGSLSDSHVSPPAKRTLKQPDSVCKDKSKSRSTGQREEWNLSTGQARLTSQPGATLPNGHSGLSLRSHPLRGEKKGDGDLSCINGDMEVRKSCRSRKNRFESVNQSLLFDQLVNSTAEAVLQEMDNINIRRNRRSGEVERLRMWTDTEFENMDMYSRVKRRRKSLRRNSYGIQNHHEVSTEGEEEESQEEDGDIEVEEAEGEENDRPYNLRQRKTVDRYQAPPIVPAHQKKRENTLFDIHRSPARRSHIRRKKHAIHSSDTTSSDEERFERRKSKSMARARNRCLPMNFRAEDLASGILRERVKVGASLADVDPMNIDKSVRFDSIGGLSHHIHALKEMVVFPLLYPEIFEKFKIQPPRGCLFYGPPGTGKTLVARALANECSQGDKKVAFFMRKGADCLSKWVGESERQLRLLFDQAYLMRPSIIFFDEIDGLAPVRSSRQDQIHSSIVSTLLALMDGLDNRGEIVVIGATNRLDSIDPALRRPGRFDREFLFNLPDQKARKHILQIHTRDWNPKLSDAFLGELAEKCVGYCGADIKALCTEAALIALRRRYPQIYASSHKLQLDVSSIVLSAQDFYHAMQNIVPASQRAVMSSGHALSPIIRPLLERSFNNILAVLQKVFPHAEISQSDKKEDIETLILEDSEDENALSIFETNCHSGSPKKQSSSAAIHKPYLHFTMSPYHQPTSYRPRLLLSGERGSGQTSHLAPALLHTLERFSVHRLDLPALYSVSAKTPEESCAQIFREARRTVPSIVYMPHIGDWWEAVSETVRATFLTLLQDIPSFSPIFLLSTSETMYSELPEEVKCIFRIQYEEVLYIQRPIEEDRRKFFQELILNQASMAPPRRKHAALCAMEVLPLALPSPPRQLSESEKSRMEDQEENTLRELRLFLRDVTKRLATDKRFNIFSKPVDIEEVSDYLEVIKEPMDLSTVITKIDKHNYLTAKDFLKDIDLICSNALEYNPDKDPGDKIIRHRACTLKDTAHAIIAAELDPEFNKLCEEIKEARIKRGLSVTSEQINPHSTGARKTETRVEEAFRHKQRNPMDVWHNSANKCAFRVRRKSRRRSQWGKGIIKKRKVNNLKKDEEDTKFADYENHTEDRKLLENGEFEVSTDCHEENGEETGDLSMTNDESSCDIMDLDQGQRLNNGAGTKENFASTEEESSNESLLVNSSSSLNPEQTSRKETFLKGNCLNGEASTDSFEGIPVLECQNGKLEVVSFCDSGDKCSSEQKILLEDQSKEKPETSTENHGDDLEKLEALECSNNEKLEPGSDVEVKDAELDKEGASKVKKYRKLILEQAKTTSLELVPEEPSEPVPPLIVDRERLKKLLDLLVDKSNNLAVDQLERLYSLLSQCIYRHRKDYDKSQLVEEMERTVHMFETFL
In short: (§1)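 GST tag removed by PreScission cleavage after glutathione-resin capture. Protein and peptides were dialyzed into 20 mM NaH2PO4 pH 7.0, 150 mM NaCl. Peptide dilution heats were subtracted. KD is the mean ± SD of triplicates; non-binders were run in duplicate.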

[2] = biological target: T2, ATPase family AAA domain-containing protein 2 (Homo sapiens, UniProt Q6PL18); test: Binding affinity to N-terminal GST tagged human ATAD2 (1-20 residues) expressed in Escherichia coli by ITC analysis
T2 sequence (Q6PL18 whole entry): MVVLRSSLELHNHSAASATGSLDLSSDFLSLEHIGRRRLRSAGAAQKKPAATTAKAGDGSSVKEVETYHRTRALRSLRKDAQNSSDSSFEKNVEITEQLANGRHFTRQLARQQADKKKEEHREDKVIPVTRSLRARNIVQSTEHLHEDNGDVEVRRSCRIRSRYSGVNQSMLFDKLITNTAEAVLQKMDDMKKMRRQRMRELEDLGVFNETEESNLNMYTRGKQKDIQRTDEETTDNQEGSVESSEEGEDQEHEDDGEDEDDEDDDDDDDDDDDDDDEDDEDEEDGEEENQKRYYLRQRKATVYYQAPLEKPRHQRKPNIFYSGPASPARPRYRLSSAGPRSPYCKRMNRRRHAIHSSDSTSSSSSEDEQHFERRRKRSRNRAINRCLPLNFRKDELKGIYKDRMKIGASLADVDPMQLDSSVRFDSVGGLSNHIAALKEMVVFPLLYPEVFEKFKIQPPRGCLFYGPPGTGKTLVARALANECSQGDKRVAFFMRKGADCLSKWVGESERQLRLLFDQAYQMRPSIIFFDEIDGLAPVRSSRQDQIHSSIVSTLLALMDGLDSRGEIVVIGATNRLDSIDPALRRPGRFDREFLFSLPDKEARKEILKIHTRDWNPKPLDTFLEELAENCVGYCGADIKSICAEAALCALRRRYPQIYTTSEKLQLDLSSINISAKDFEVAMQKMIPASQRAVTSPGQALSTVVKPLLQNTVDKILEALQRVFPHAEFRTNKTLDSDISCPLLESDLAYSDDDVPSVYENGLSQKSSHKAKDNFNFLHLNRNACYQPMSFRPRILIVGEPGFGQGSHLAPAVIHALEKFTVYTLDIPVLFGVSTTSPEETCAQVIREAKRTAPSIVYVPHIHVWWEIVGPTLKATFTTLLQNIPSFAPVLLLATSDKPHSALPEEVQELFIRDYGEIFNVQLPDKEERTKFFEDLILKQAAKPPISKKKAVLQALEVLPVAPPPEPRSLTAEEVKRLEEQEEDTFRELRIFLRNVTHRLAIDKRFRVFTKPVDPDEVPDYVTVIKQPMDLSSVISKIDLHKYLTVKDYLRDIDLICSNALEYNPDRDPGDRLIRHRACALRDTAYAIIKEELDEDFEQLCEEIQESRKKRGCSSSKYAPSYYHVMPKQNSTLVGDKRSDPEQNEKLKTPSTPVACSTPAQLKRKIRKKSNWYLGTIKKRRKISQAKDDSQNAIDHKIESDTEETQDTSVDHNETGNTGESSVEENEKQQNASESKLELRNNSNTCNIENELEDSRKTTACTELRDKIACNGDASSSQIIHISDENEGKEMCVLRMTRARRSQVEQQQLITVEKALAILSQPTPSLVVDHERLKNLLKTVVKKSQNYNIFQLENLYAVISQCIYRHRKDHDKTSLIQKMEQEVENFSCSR

[3] = Binding affinity to N-terminal GST tagged human ATAD2B Y995A mutant expressed in Escherichia coli by ITC analysis; in short: as §1
[4] = Binding affinity to N-terminal GST tagged human ATAD2B Y1037A mutant expressed in Escherichia coli by ITC analysis; in short: as §1
[5] = biological target: T1, ATPase family AAA domain-containing protein 2B; test: Binding affinity to N-terminal GST tagged human ATAD2B short form expressed in Escherichia coli by ITC analysis; in short: as §1
[6] = biological target: T2, ATPase family AAA domain-containing protein 2; test: Binding affinity to N-terminal GST tagged human ATAD2 (1-25 residues) expressed in Escherichia coli by ITC analysis
[7] = Binding affinity to N-terminal GST tagged human ATAD2B N1038A mutant expressed in Escherichia coli by ITC analysis; in short: as §1

| Compound | Kd [1] | Kd ([1]; read-out: Kd) | Kd [3] | Kd [4] | Kd [5] | further results |
| --- | --- | --- | --- | --- | --- | --- |
| H-LGKGGAK(Ac)RHRK-OH | Not Active |  |  |  |  |  |
| H-SGRGK(Ac)GGKGL-OH |  | 48 µM | Not Active | Not Active | Not Active | Kd [2]: 22 µM |
| Cc1cncc(-c2ccc(N[C@@H]3CCNC[C@H]3OCC3CCS(=O)(=O)CC3)c3[nH]c(=O)c(C)cc23)c1 |  | 0.167 µM |  |  | Not Active |  |
| CC(=O)NCCCC[C@H](NC(=O)CNC(=O)CN)C(=O)NCC(=O)N[C@@H](CC(C)C)C(=O)NCC(=O)N[C@@H](CCCCNC(C)=O)C(=O)NCC(=O)NCC(=O)N[C@@H](C)C(=O)O | Not Active |  |  |  |  |  |
| C[C@H](N)C(=O)N[C@@H](CCCNC(=N)N)C(=O)N[C@H](C(=O)N[C@@H](CCCCN)C(=O)N[C@@H](CCC(N)=O)C(=O)N[C@H](C(=O)N[C@@H](C)C(=O)N[C@@H](CCCNC(=N)N)C(=O)N[C@@H](CCCCN)C(=O)N[C@@H](CO)C(=O)N[C@H](C(=O)NCC(=O)O)[C@@H](C)O)[C@@H](C)O)[C@@H](C)O | Not Active |  |  |  |  |  |
| H-SGRGK(Ac)QGGKARA-OH |  | 42.5 µM | Not Active | Not Active | Not Active |  |
| CC(=O)NCCCC[C@H](NC(=O)CNC(=O)CNC(=O)[C@H](CCCCN)NC(=O)CN)C(=O)NCC(=O)N[C@@H](CC(C)C)C(=O)NCC(=O)N[C@@H](CCCCN)C(=O)NCC(=O)NCC(=O)N[C@@H](C)C(=O)N[C@@H](CCCCN)C(=O)N[C@@H](CCCNC(=N)N)C(=O)O | Not Active |  |  |  |  |  |
| CC(=O)NCCCC[C@H](NC(=O)CNC(=O)[C@H](CC(C)C)NC(=O)CNC(=O)[C@H](CCCCN)NC(=O)CNC(=O)CNC(=O)[C@H](CCCCN)NC(=O)CN)C(=O)NCC(=O)NCC(=O)N[C@@H](C)C(=O)N[C@@H](CCCCN)C(=O)N[C@@H](CCCNC(=N)N)C(=O)O |  | 50.5 µM | Not Active | Not Active | Not Active | Kd [6]: 2.5 µM |
| CC(=O)NCCCC[C@H](NC(=O)CN)C(=O)NCC(=O)NCC(=O)N[C@@H](CCCCN)C(=O)NCC(=O)N[C@@H](CC(C)C)C(=O)NCC(=O)N[C@@H](CCCCN)C(=O)NCC(=O)NCC(=O)N[C@@H](C)C(=O)N[C@@H](CCCCN)C(=O)N[C@@H](CCCNC(=N)N)C(=O)O | Not Active |  |  |  |  | Kd [7]: Not Active |
| C[C@H](NC(=O)[C@H](CCCCN)NC(=O)CNC(=O)CNC(=O)[C@@H](NC(=O)[C@H](CO)NC(=O)[C@H](CCCCN)NC(=O)[C@@H](N)CCCNC(=N)N)[C@@H](C)O)C(=O)N1CCC[C@H]1C(=O)N[C@@H](CCCNC(=N)N)C(=O)N[C@@H](CCCCN)C(=O)N[C@@H](CCC(N)=O)C(=O)O | Not Active |  |  |  |  |  |
| H-LGK(Ac)GGAK(Ac)RHRK-OH |  | 214 µM |  |  |  |  |
| H-SGRGKGGK(Ac)GL-OH |  | 1160 µM |  |  |  |  |
| H-SGRGK(Ac)GGK(Ac)GL-OH |  | 28.1 µM | Not Active | Not Active | Not Active | Kd ([7]; read-out: Kd): 623 µM |
